Ki and half-life data for twelve compounds are collected here from ChEMBL document CHEMBL5252514, “Conopeptide-Derived κ-Opioid Agonists (Conorphins): Potent, Selective, and Metabolic Stable Dynorphin A Mimetics with Antinociceptive Properties” (J Med Chem, 2016).

SMILES strings stand for the structures. Where a SMILES comes first, the peptide text is derived from it. A value given as a limit tells only on which side of the number the result lay.

In series [1] the target is Kappa-type opioid receptor (Homo sapiens, UniProt P41145). The series can be described thus: Displacement of [3H]U69593 from human kappa opioid receptor expressed in CHO-K1 cells incubated for 1 hr by 1450 microbeta scintillation counter analysis. It is filed as cell-based. The procedure, abridged:
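Membranes from transiently KOR-transfected CHO-K1 cells (~2 µg/well) used in SPA with 3H-U69,593 (1 nM). Competitor ranged 1 pM–10 µM in 50 mM Tris-HCl pH 7.4, 5 mM MgCl2, 0.1% BSA. Incubated 1 h at room temperature with shaking. Nonspecific binding defined with 10 µM dynorphin A. Sigmoidal dose-response fit; at least three independent experiments in triplicate.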

The nature of series [2]: Metabolic stability in Wistar rat plasma assessed as half life by HPLC analysis. Format: ADME, cell-free. The method in brief: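 Peptide at 1 mg/mL in sterile PBS pH 7.4 was mixed 1:1 with thawed, centrifuged Wistar rat plasma supernatant and incubated at 37°C in triplicate. Samples at 0, 1, 2, 3, 4, 6 and 24 h were quenched with acetonitrile and then 2% TFA/water, and analysed by HPLC with inline electrospray MS.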

Sequence of Kappa-type opioid receptor (P41145 whole entry): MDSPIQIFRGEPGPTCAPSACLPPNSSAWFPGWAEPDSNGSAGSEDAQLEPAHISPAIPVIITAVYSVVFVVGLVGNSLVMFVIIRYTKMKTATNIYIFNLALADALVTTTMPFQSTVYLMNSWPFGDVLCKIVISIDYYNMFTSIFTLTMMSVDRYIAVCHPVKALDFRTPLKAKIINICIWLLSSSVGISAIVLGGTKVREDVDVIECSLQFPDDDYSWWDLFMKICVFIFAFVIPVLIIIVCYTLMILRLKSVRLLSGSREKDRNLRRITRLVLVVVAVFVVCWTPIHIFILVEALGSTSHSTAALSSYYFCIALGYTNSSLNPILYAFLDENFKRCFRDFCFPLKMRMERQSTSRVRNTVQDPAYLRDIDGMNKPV

Take `N=C(N)NCCC[C@@H](NC(=O)c1cnc2ccccc2c1)C(=O)N[C@H](CCCNC(=N)N)C(=O)N[C@@H](CCC(N)=O)C(=O)N[C@@H](CC1CCCCC1)C(=O)N[C@H]1CSSC[C@@H](C(N)=O)NC1=O`: in series [1], affinity was put at a Ki of 0.71 nM. The half-life in series [2] stood at 0.75 h.

In series [1], `N=C(N)NCCC[C@@H](NC(=O)[C@@H]1Cc2ccccc2CN1)C(=O)N[C@H](CCCNC(=N)N)C(=O)N[C@@H](CCC(N)=O)C(=O)N[C@@H](CC1CCCCC1)C(=O)N[C@H]1CSSC[C@@H](C(N)=O)NC1=O` gave an inhibition constant (Ki) of 0.91 nM. Further, the half-life in series [2] was 0.75 h.

In series [1], `N=C(N)NCCC[C@@H](NC(=O)[C@@H](CCCNC(=N)N)NC(=O)[C@@H]1CCCN1C(=O)c1ccc(O)cc1)C(=O)N[C@@H](CCC(N)=O)C(=O)N[C@@H](CS)C(=O)N[C@@H](CC1CCCCC1)C(=O)N[C@H]1CSSC[C@@H](C(N)=O)NC1=O` showed an inhibition constant Ki of 1.2 nM. In series [2], the half-life was determined as 2 h.

Regarding `N=C(N)NCCC[C@@H](NC(=O)c1cc2ccccc2cc1N)C(=O)N[C@H](CCCNC(=N)N)C(=O)N[C@@H](CCC(N)=O)C(=O)N[C@@H](CC1CCCCC1)C(=O)N[C@H]1CSSC[C@@H](C(N)=O)NC1=O`, in series [1], the Ki is 0.64 nM. Besides, the half-life in series [2] worked out at 1 h.

In series [1], `N=C(N)NCCC[C@@H](NC(=O)[C@@H](CCCNC(=N)N)NC(=O)[C@@H]1CCCN1C(=O)c1ccc(Cl)cc1)C(=O)N[C@@H](CCC(N)=O)C(=O)N[C@@H](CC1CCCCC1)C(=O)N[C@H]1CSSC[C@@H](C(N)=O)NC1=O` had a Ki of 0.13 nM. Further, the half-life in series [2] stood at 1 h.

Regarding `N=C(N)NCCC[C@@H](NC(=O)[C@@H](CCCNC(=N)N)NC(=O)[C@@H]1CCCN1C(=O)c1ccccc1)C(=O)NCC(=O)N[C@@H](CC1CCCCC1)C(=O)N[C@H]1CSSC[C@@H](C(N)=O)NC1=O`, the inhibition constant Ki in series [1] came to 0.16 nM. Besides, in series [2], the half-life is 1 h.

In series [1], `N=C(N)NCCC[C@@H](NC(=O)[C@@H](CCCNC(=N)N)NC(=O)[C@@H]1CCCN1C(=O)c1ccc2ccccc2c1)C(=O)N[C@@H](CCC(N)=O)C(=O)N[C@@H](CC1CCCCC1)C(=O)N[C@H]1CSSC[C@@H](C(N)=O)NC1=O` yielded a Ki of 0.07 nM. The half-life in series [2] turned out to be 0.5 h.

Compound `N=C(N)NCCC[C@H](NC(=O)[C@H](CCCNC(=N)N)NC(=O)[C@@H]1CSSC[C@H](NC(=O)[C@@H](N)CC(N)=O)C(=O)N1)C(=O)N[C@@H](CCC(N)=O)C(=O)N[C@@H](CC1CCCCC1)C(=O)N[C@H]1CSSC[C@@H](C(N)=O)NC1=O` (HELM PEPTIDE1{N.C.C.R.R.Q.[Cha].C.C.[am]}$PEPTIDE1,PEPTIDE1,2:R3-3:R3|PEPTIDE1,PEPTIDE1,8:R3-9:R3$$$V2.0) returned a Ki in series [1] of 1.3 nM. In addition, the half-life in series [2] was less than 0.25 h.

The compound `N=C(N)NCCC[C@H](NC(=O)[C@@H]1CCC(=O)N1)C(=O)N[C@H](CCCNC(=N)N)C(=O)N[C@@H](CCC(N)=O)C(=O)N[C@@H](CC1CCCCC1)C(=O)N[C@H]1CSSC[C@@H](C(N)=O)NC1=O` yielded a Ki in series [1] of 16.1 nM. Further, the half-life in series [2] stood at 20 h.

In series [1], `N=C(N)NCCC[C@H](NC(=O)[C@@H](CCCNC(=N)N)NC(=O)[C@@H]1CCC(=O)N1)C(=O)N[C@@H](CCC(N)=O)C(=O)N[C@@H](CC1CCCCC1)C(=O)N[C@H]1CSSC[C@@H](C(N)=O)NC1=O` showed a Ki of 13 nM. The half-life in series [2] is 1.5 h.

As to `N=C(N)NCCC[C@H](NC(=O)[C@@H](CCCNC(=N)N)NC(=O)[C@@H](CCCNC(=N)N)NC(=O)[C@@H]1CCCN1C(=O)c1ccccc1)C(=O)N[C@@H](CC1CCCCC1)C(=O)N[C@H]1CSSC[C@@H](C(N)=O)NC1=O`, the affinity in series [1] corresponds to a Ki of 0.23 nM. For the same compound, in series [2], the half-life is 12 h.

Turning to `CC[C@H](C)[C@H](NC(=O)[C@H](CCC(N)=O)NC(=O)[C@H](CCCNC(=N)N)NC(=O)[C@@H](N)CCCNC(=N)N)C(=O)N[C@H]1CSSC[C@@H](C(N)=O)NC1=O` (HELM PEPTIDE1{R.R.Q.I.C.C.[am]}$PEPTIDE1,PEPTIDE1,5:R3-6:R3$$$V2.0), in series [1], affinity was put at a Ki of 270 nM. In addition, in series [2], the half-life is 0.75 h.
